Tests used:
[1] = Pharmacokinetic profile of tacrolimus; assay type: in vivo, human; settings: dose-adjusted whole-blood concentrations; P=0.024 and 0.031
In short: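 Stable Korean kidney recipients (n=18; ≥20 y, ≥6 months post-transplant, creatinine <2.0 mg/dL) on steroid/mycophenolate/tacrolimus, trough-targeted 5–10 ng/mL. Fasting; whole blood drawn pre-morning dose (C0) and at 1–4 h post-dose; mass spectrometry. AUC0–4 by linear trapezoidal rule; values dose-adjusted. Lean/fat mass by bioelectrical impedance; groups split at median, compared by Mann-Whitney U (P<0.05).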

[2] = n-octanol versus water; cited from earlier work
[3] = transplant recipient group with a high BMI; cited from earlier work

Question: Which “C0 and C4 in the high-fat group compared with the low-fat group” value [1] does the source give for `C=CC[C@@H]1/C=C(\C)C[C@H](C)C[C@H](OC)[C@H]2O[C@@](O)(C(=O)C(=O)N3CCCC[C@H]3C(=O)O[C@H](/C(C)=C/[C@@H]3CC[C@@H](O)[C@H](OC)C3)[C@H](C)[C@@H](O)CC1=O)[C@H](C)C[C@@H]2OC` [tacrolimus] here?
Answer: Its value is “significantly elevated”.

Question: What about the “partition coefficient of tacrolimus in n-octanol relative to water” value [2] of the same compound?
Answer: Its value is 1000 fold.

Question: And the tacrolimus levels [3]?
Answer: The tacrolimus levels was “higher than 15 ng/mL”.
